Measurements from different studies.
pEC50, pIC50: −log10 of the molar value.

| Compound | tested on | assay | conditions | endpoint | result |
| --- | --- | --- | --- | --- | --- |
| Cc1c(C)c2c(c(C)c1O)CCC(C)(C(=O)O)O2 (stereo not drawn) | – | DPPH scavenging | – | pIC50 | 4.15 |
| CCN(CC)c1ccc(/C=N/c2ccc(Br)cc2)c(O)c1 | – | DPPH scavenging | – | pIC50 | 4.36 |
| S=C(Nc1ccccc1)Nc1ccc(Oc2nnc(-c3ccc(Cl)cc3)c3ccccc23)cc1 | MCF7 | cell growth or viability, MTT | 0.312 µM, 24 h | viability | 100% |
| C=C(C)[C@@H]1CC[C@@H](C)C[C@H]1OCc1ccccc1 | MCF7 | cell growth or viability, MTT | 30 µM, 72 h | inhibition | 31.6% |
| C=CC(=O)NC1CCN(c2ncc3ncnc(Nc4ccc(Oc5ccc6c(c5)ncn6C)c(C)c4)c3n2)CC1 | NCI-H2126 | cell growth or viability | – | pEC50 | 5.96 |
| CCN(CC)c1ccc(/C=N/c2ccc(Cl)cc2)c(O)c1 | – | DPPH scavenging | – | pIC50 | 4.52 |
| CC(=NNC(=O)c1ccccc1)c1ccc(Nc2nnc(-c3ccc(Cl)cc3)c3ccccc23)cc1 | MCF7 | cell growth or viability, MTT | 2.5 µM | cell death | 86.3% |
| Brc1ccccc1/C=N/N=C/c1ccccc1Br | – | DPPH scavenging | – | pIC50 | < 2.52 |
| CC(=O)c1nn(-c2ccccc2Cl)/c(=N/N=C(\C)c2ccc(NC(=O)c3ccccc3)cc2)s1 | MCF7 | cell growth or viability, MTT | 0.625 µM | viability | 6.6% |
| Brc1ccc(/C=N/N=C/c2ccc(Br)cc2)cc1 | – | DPPH scavenging | – | pIC50 | < 2.52 |
| CCOC(=O)c1nn(-c2cccc(Cl)c2)/c(=N/N=C(\C)c2ccc(NC(=O)c3ccc(Cl)cc3)cc2)s1 | MCF7 | cell growth or viability, MTT | 10 µM | viability | 3.71% |
| Nc1ccc(/C=N/N=C/c2ccc(N)cc2)cc1 | – | DPPH scavenging | – | pIC50 | < 2.52 |
| CC(=NNC(=S)Nc1ccccc1)c1ccc(Nc2nnc(-c3ccc(Cl)cc3)c3ccccc23)cc1 | MCF7 | cell growth or viability, MTT | 1.25 µM, 24 h | viability | 27.5% |
| CCOC(=O)c1nn(-c2cccc(Cl)c2)/c(=N/N=C(\C)c2ccc(NC(=O)c3ccccc3)cc2)s1 | MCF7 | cell growth or viability, MTT | 78 nM | viability | 87.7% |
| FC(F)(F)c1ccccc1/C=N/N=C/c1ccccc1C(F)(F)F | – | DPPH scavenging | – | pIC50 | 2.78 |
| CC(=NNC(=O)c1cccnc1)c1ccc(Nc2nnc(-c3ccc(Cl)cc3)c3ccccc23)cc1 | MCF7 | cell growth or viability, MTT | 0.625 µM | cell death | 50.6% |
| COc1cc(/C=N/N=C/c2cc(OC)c(OC)c(OC)c2)cc(OC)c1OC | – | DPPH scavenging | – | pIC50 | 2.62 |
| O=C(Nc1ccccc1)Nc1ccc(Oc2nnc(-c3ccc(Cl)cc3)c3ccccc23)cc1 | MCF7 | cell growth or viability, MTT | 78 nM, 24 h | viability | 96.4% |
